In ChEMBL document CHEMBL1153370, “New pyridazine derivatives: synthesis, chemistry and biological activity” (2009):

Columns and labels:
Assay type in all cases: functional
Micrococcus luteus [1] = test: Antibacterial activity Sarcina lutea ATCC 9341 after 24 hrs at 30 degC by agar diffusion technique
In short: (§1)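 Agar diffusion method. Bacteria were maintained on Mueller Hinton agar, and the agar medium was inoculated with each test organism. Plates were incubated 24 h at 30 °C, then the diameter of the inhibition zone was measured in mm and reported as the mean diameter.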

Bacillus subtilis [2] = test: Antibacterial activity Bacillus subtilis after 24 hrs at 30 degC by agar diffusion technique; in short: as §1
Candida albicans = test: Antifungal activity Candida albicans ATCC 10231 after 48 hrs at 28 degC by agar diffusion technique
In short: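 Fungi were maintained on Mueller Hinton agar and tested by diffusion on agar seeded with the organism. After 48 h incubation at 28 °C, the inhibition zone diameter (mm, mean) was measured.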

Pseudomonas aeruginosa [3] = test: Antibacterial activity Pseudomonas aeruginosa after 24 hrs at 30 degC by agar diffusion technique; in short: as §1
Escherichia coli [4] = test: Antibacterial activity Escherichia coli ATCC 25922 after 24 hrs at 30 degC by agar diffusion technique; in short: as §1
Staphylococcus aureus [5] = test: Antibacterial activity Staphylococcus aureus ATCC 25923 after 24 hrs at 30 degC by agar diffusion technique; in short: as §1
Bacillus subtilis [6] = test: Antibacterial activity Bacillus subtilis at 30 ug/disk after 24 hrs at 30 degC by agar diffusion technique; settings: read-out: Diameter of inhibition zone; in short: as §1
Micrococcus luteus [7] = test: Antibacterial activity Sarcina lutea ATCC 9341 at 30 ug/disk after 24 hrs at 30 degC by agar diffusion technique; settings: ATCC 9341, 24 h, read-out: Diameter of inhibition zone; in short: as §1
Escherichia coli [8] = test: Antibacterial activity Escherichia coli ATCC 25922 at 30 ug/disk after 24 hrs at 30 degC by agar diffusion technique; settings: ATCC 25922, 24 h, read-out: Diameter of inhibition zone
In short: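 Agar diffusion method; organisms kept on Mueller Hinton agar, and agar media were inoculated with the test culture. Bacterial plates incubated 24 h at 30 °C, then diameter of the inhibition zone measured in mm (mean diameter).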

Staphylococcus aureus [9] = test: Antibacterial activity Staphylococcus aureus ATCC 25923 at 30 ug/disk after 24 hrs at 30 degC by agar diffusion technique; settings: ATCC 25923, 24 h, read-out: Diameter of inhibition zone; in short: as §1
Pseudomonas aeruginosa [10] = test: Antibacterial activity Pseudomonas aeruginosa at 30 ug/disk after 24 hrs at 30 degC by agar diffusion technique; settings: read-out: Diameter of inhibition zone; in short: as §1

SMILES: COC(=O)[C@H]1[C@H](C(=O)OC)[C@H](C(=O)c2ccc(Cl)cc2)N2N=CC=C[C@@H]12
- Diameter of inhibition zone (Micrococcus luteus [1]): 54 mm
- Diameter of inhibition zone (Bacillus subtilis [2]): 36 mm
- Diameter of inhibition zone (Candida albicans): 27 mm
- Diameter of inhibition zone (Pseudomonas aeruginosa [3]): 15 mm
- Diameter of inhibition zone (Escherichia coli [4]): 31 mm
- Diameter of inhibition zone (Staphylococcus aureus [5]): 23 mm

SMILES: Cc1ccc(C(=O)[C@@H]2C[C@H](C#N)[C@@H]3C=CC=NN23)cc1
- Diameter of inhibition zone (Micrococcus luteus [1]): 67 mm
- Diameter of inhibition zone (Bacillus subtilis [2]): 39 mm
- Diameter of inhibition zone (Candida albicans): 30 mm
- Diameter of inhibition zone (Pseudomonas aeruginosa [3]): 19 mm
- Diameter of inhibition zone (Escherichia coli [4]): 23 mm
- Diameter of inhibition zone (Staphylococcus aureus [5]): 46 mm

SMILES: COC(=O)c1c(C(=O)OC)c2cccnn2c1C(=O)c1ccc(F)cc1
- Diameter of inhibition zone (Micrococcus luteus [1]): 52 mm
- Diameter of inhibition zone (Bacillus subtilis [2]): 23 mm
- Diameter of inhibition zone (Candida albicans): 21 mm
- Diameter of inhibition zone (Pseudomonas aeruginosa [3]): 15 mm
- Diameter of inhibition zone (Escherichia coli [4]): 21 mm
- Diameter of inhibition zone (Staphylococcus aureus [5]): 27 mm

SMILES: COC(=O)[C@H]1[C@H](C(=O)OC)[C@H](C(=O)c2ccc(C)cc2)N2N=CC=C[C@@H]12
- Diameter of inhibition zone (Micrococcus luteus [1]): 59 mm
- Diameter of inhibition zone (Bacillus subtilis [2]): 38 mm
- Diameter of inhibition zone (Candida albicans): 29 mm
- Diameter of inhibition zone (Pseudomonas aeruginosa [3]): 17 mm
- Diameter of inhibition zone (Escherichia coli [4]): 37 mm
- Diameter of inhibition zone (Staphylococcus aureus [5]): 47 mm

SMILES: COC(=O)c1c(C(=O)OC)c2cccnn2c1C(=O)c1ccc(Cl)cc1
- Diameter of inhibition zone (Micrococcus luteus [1]): 57 mm
- Diameter of inhibition zone (Bacillus subtilis [2]): 26 mm
- Diameter of inhibition zone (Candida albicans): 24 mm
- Diameter of inhibition zone (Pseudomonas aeruginosa [3]): 18 mm
- Diameter of inhibition zone (Escherichia coli [4]): 31 mm
- Diameter of inhibition zone (Staphylococcus aureus [5]): 30 mm

SMILES: COC(=O)c1c(C(=O)OC)c2cccnn2c1C(=O)c1ccc(C)cc1
- Diameter of inhibition zone (Micrococcus luteus [1]): 65 mm
- Diameter of inhibition zone (Bacillus subtilis [2]): 26 mm
- Diameter of inhibition zone (Candida albicans): 29 mm
- Diameter of inhibition zone (Pseudomonas aeruginosa [3]): 19 mm
- Diameter of inhibition zone (Escherichia coli [4]): 25 mm
- Diameter of inhibition zone (Staphylococcus aureus [5]): 46 mm

SMILES: N#C[C@H]1C[C@@H](C(=O)c2ccc(F)cc2)N2N=CC=C[C@@H]12
- Diameter of inhibition zone (Micrococcus luteus [1]): 50 mm
- Diameter of inhibition zone (Bacillus subtilis [2]): 27 mm
- Diameter of inhibition zone (Candida albicans): 23 mm
- Diameter of inhibition zone (Pseudomonas aeruginosa [3]): 14 mm
- Diameter of inhibition zone (Escherichia coli [4]): 20 mm
- Diameter of inhibition zone (Staphylococcus aureus [5]): 26 mm

SMILES: CCOC(=O)c1cc(C(=O)c2ccc(Cl)cc2)n2ncccc12
- Diameter of inhibition zone (Micrococcus luteus [1]): 48 mm
- Diameter of inhibition zone (Bacillus subtilis [2]): 25 mm
- Diameter of inhibition zone (Candida albicans): 30 mm
- Diameter of inhibition zone (Pseudomonas aeruginosa [3]): 20 mm
- Diameter of inhibition zone (Escherichia coli [4]): 33 mm
- Diameter of inhibition zone (Staphylococcus aureus [5]): 25 mm

SMILES: COC(=O)[C@@H]1[C@H](C(=O)OC)[C@H](C(=O)c2ccc(F)cc2)N2N=CC=C[C@@H]12
- Diameter of inhibition zone (Micrococcus luteus [1]): 60 mm
- Diameter of inhibition zone (Bacillus subtilis [2]): 37 mm
- Diameter of inhibition zone (Candida albicans): 24 mm
- Diameter of inhibition zone (Pseudomonas aeruginosa [3]): 18 mm
- Diameter of inhibition zone (Escherichia coli [4]): 35 mm
- Diameter of inhibition zone (Staphylococcus aureus [5]): 29 mm

SMILES: COC(=O)[C@@H]1[C@H](C(=O)OC)[C@H](C(=O)c2ccc(Cl)cc2)N2N=CC=C[C@@H]12
- Diameter of inhibition zone (Micrococcus luteus [1]): 56 mm
- Diameter of inhibition zone (Bacillus subtilis [2]): 39 mm
- Diameter of inhibition zone (Candida albicans): 25 mm
- Diameter of inhibition zone (Pseudomonas aeruginosa [3]): 18 mm
- Diameter of inhibition zone (Escherichia coli [4]): 32 mm
- Diameter of inhibition zone (Staphylococcus aureus [5]): 33 mm

SMILES: O=C(C[n+]1ccccn1)c1ccc(Cl)cc1.[Br-]
- Diameter of inhibition zone (Micrococcus luteus [1]): 57 mm
- Diameter of inhibition zone (Bacillus subtilis [2]): 32 mm
- Diameter of inhibition zone (Candida albicans): 29 mm
- Diameter of inhibition zone (Pseudomonas aeruginosa [3]): 20 mm
- Diameter of inhibition zone (Escherichia coli [4]): 36 mm
- Diameter of inhibition zone (Staphylococcus aureus [5]): 36 mm

SMILES: O=C(c1ccc(Cl)cc1)[C@H]1[C@@H]2C(=O)N(c3ccccc3)C(=O)[C@@H]2[C@@H]2C=CC=NN21
- Diameter of inhibition zone (Micrococcus luteus [1]): 54 mm
- Diameter of inhibition zone (Bacillus subtilis [2]): 28 mm
- Diameter of inhibition zone (Candida albicans): 34 mm
- Diameter of inhibition zone (Pseudomonas aeruginosa [3]): 18 mm
- Diameter of inhibition zone (Escherichia coli [4]): 28 mm
- Diameter of inhibition zone (Staphylococcus aureus [5]): 28 mm

SMILES: Cc1ccc(C(=O)[C@H]2[C@@H]3C(=O)N(c4ccccc4)C(=O)[C@@H]3[C@@H]3C=CC=NN32)cc1
- Diameter of inhibition zone (Micrococcus luteus [1]): 73 mm
- Diameter of inhibition zone (Bacillus subtilis [2]): 37 mm
- Diameter of inhibition zone (Candida albicans): 29 mm
- Diameter of inhibition zone (Pseudomonas aeruginosa [3]): 18 mm
- Diameter of inhibition zone (Escherichia coli [4]): 24 mm
- Diameter of inhibition zone (Staphylococcus aureus [5]): 31 mm

SMILES: CCOC(=O)c1cc(C(=O)c2ccc(F)cc2)n2ncccc12
- Diameter of inhibition zone (Micrococcus luteus [1]): 48 mm
- Diameter of inhibition zone (Bacillus subtilis [2]): 22 mm
- Diameter of inhibition zone (Candida albicans): 22 mm
- Diameter of inhibition zone (Pseudomonas aeruginosa [3]): 20 mm
- Diameter of inhibition zone (Escherichia coli [4]): 23 mm
- Diameter of inhibition zone (Staphylococcus aureus [5]): 27 mm

SMILES: O=C(C[n+]1ccccn1)c1ccc(F)cc1.[Br-]
- Diameter of inhibition zone (Micrococcus luteus [1]): 61 mm
- Diameter of inhibition zone (Bacillus subtilis [2]): 31 mm
- Diameter of inhibition zone (Candida albicans): 19 mm
- Diameter of inhibition zone (Pseudomonas aeruginosa [3]): 20 mm
- Diameter of inhibition zone (Escherichia coli [4]): 31 mm
- Diameter of inhibition zone (Staphylococcus aureus [5]): 38 mm

SMILES: N#C[C@H]1C[C@@H](C(=O)c2ccc(Cl)cc2)N2N=CC=C[C@@H]12
- Diameter of inhibition zone (Micrococcus luteus [1]): 57 mm
- Diameter of inhibition zone (Bacillus subtilis [2]): 29 mm
- Diameter of inhibition zone (Candida albicans): 35 mm
- Diameter of inhibition zone (Pseudomonas aeruginosa [3]): 14 mm
- Diameter of inhibition zone (Escherichia coli [4]): 28 mm
- Diameter of inhibition zone (Staphylococcus aureus [5]): 30 mm

SMILES: COC(=O)[C@H]1[C@H](C(=O)OC)[C@H](C(=O)c2ccc(F)cc2)N2N=CC=C[C@@H]12
- Diameter of inhibition zone (Micrococcus luteus [1]): 51 mm
- Diameter of inhibition zone (Bacillus subtilis [2]): 35 mm
- Diameter of inhibition zone (Candida albicans): 27 mm
- Diameter of inhibition zone (Pseudomonas aeruginosa [3]): 17 mm
- Diameter of inhibition zone (Escherichia coli [4]): 35 mm
- Diameter of inhibition zone (Staphylococcus aureus [5]): 29 mm

SMILES: CCOC(=O)c1cc(C(=O)c2ccc(C)cc2)n2ncccc12
- Diameter of inhibition zone (Micrococcus luteus [1]): 56 mm
- Diameter of inhibition zone (Bacillus subtilis [2]): 37 mm
- Diameter of inhibition zone (Candida albicans): 28 mm
- Diameter of inhibition zone (Pseudomonas aeruginosa [3]): 18 mm
- Diameter of inhibition zone (Escherichia coli [4]): 25 mm
- Diameter of inhibition zone (Staphylococcus aureus [5]): 40 mm

SMILES: COC(=O)[C@@H]1[C@H](C(=O)OC)[C@H](C(=O)c2ccc(C)cc2)N2N=CC=C[C@@H]12
- Diameter of inhibition zone (Micrococcus luteus [1]): 62 mm
- Diameter of inhibition zone (Bacillus subtilis [2]): 39 mm
- Diameter of inhibition zone (Candida albicans): 30 mm
- Diameter of inhibition zone (Pseudomonas aeruginosa [3]): 19 mm
- Diameter of inhibition zone (Escherichia coli [4]): 37 mm
- Diameter of inhibition zone (Staphylococcus aureus [5]): 41 mm

SMILES: O=C(c1ccc(F)cc1)[C@H]1[C@@H]2C(=O)N(c3ccccc3)C(=O)[C@@H]2[C@@H]2C=CC=NN21
- Diameter of inhibition zone (Micrococcus luteus [1]): 63 mm
- Diameter of inhibition zone (Bacillus subtilis [2]): 28 mm
- Diameter of inhibition zone (Candida albicans): 25 mm
- Diameter of inhibition zone (Pseudomonas aeruginosa [3]): 16 mm
- Diameter of inhibition zone (Escherichia coli [4]): 25 mm
- Diameter of inhibition zone (Staphylococcus aureus [5]): 27 mm

SMILES: Cc1ccc(C(=O)C[n+]2ccccn2)cc1.[Br-]
- Diameter of inhibition zone (Micrococcus luteus [1]): 81 mm
- Diameter of inhibition zone (Bacillus subtilis [2]): 40 mm
- Diameter of inhibition zone (Candida albicans): 27 mm
- Diameter of inhibition zone (Pseudomonas aeruginosa [3]): 20 mm
- Diameter of inhibition zone (Escherichia coli [4]): 25 mm
- Diameter of inhibition zone (Staphylococcus aureus [5]): 47 mm

SMILES: O=C(N[C@H](CO)[C@H](O)c1ccc([N+](=O)[O-])cc1)C(Cl)Cl [CHLORAMPHENICOL]
- zone of inhibition at 30 µg/disc (Bacillus subtilis [6]): 26 mm
- zone of inhibition at 30 µg/disc (Micrococcus luteus [7]): 40 mm
- zone of inhibition at 30 µg/disc (Escherichia coli [8]): 25 mm
- zone of inhibition at 30 µg/disc (Staphylococcus aureus [9]): 30 mm
- zone of inhibition at 30 µg/disc (Pseudomonas aeruginosa [10]): 19 mm
